Measurements: ChEMBL document CHEMBL4261600 (Eur J Med Chem, 2018)

Legend:
SKM-1 = assay: Antiproliferative activity against human SKM1 cells after 72 hrs by Celltiter-Glo assay; format: functional; settings: SKM-1, 72 h
Method in brief: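 Cells seeded at 3000/well in 96-well plates, exposed to serially diluted compound for 72 h at 37 °C, 5% CO2. Viability read by CellTiter-Glo luminescence and normalized to DMSO control. GI50 derived from curve fit, mean of three independent measurements. Culture media: DMEM/10% FBS for adherent lines; IMDM for MV4-11 and MEC-1/2; RPMI 1640 for suspension lines and CHL.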

[1] = Half life in beagle dog at 10 mg/kg, po by LC-MS/MS analysis; format: ADME, organism-based, Canis lupus familiaris; settings: in vivo
Canis familiaris = assay: AUC (0 to infinity) in beagle dog at 2 mg/kg, iv by LC-MS/MS analysis; format: ADME, organism-based, Canis lupus familiaris; set-up: dose 2 mg/kg, route intravenous, time infinity; settings: in vivo
Method in brief: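 Non-compartmental PK. Male SD rats 190-210 g, mice and beagle dogs acclimatized one week, fasted 12 h with water, split into iv and po groups (mice 48, rats 6, dogs 6). iv 3/3/2 mg/kg (mice/rats/dogs); po 10/20/10 mg/kg; vehicle DMSO in 5% glucose water. Blood at 2 or 5 to 720 min; plasma protein-precipitated with methanol, caffeine internal standard, LC-MS/MS.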

[2] = target: Serine/threonine-protein kinase BRSK1 (Homo sapiens) (UniProt Q8TDC3); assay: Binding affinity to wild-type human partial length BRSK1 (M1 to E754 residues) expressed in bacterial expression system assessed as remaining unbound target protein level at 1000 nM by Kinomescan method relative to control
Chain of Serine/threonine-protein kinase BRSK1 (Homo sapiens) (Q8TDC3 whole entry, the tested form may be a part): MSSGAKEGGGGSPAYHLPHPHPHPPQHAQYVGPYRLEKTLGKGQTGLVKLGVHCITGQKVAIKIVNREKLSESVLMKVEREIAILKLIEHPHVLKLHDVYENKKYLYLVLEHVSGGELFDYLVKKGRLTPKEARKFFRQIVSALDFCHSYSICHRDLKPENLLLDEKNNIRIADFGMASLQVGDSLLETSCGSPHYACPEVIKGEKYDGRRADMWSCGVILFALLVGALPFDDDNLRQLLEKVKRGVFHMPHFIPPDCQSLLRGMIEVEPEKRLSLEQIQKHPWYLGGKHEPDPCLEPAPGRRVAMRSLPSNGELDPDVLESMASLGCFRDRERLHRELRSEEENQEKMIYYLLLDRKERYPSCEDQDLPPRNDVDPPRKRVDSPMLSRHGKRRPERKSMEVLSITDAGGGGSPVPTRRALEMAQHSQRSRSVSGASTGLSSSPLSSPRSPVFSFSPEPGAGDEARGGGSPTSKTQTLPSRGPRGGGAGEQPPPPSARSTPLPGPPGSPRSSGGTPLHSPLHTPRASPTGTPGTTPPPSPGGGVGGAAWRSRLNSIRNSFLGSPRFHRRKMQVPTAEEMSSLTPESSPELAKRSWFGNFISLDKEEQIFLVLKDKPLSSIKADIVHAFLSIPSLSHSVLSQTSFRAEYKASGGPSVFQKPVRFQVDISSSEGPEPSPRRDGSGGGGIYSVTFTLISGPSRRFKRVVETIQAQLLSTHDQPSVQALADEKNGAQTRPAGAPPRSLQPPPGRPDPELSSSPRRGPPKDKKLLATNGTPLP
Method in brief: (§1)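 Profiled in a KINOMEscan binding panel with the inhibitor at a single concentration of 1 μM. Binding to each kinase was read out as percent of control, relative to a DMSO control. Strong binders were defined as those with a percent control value below 1.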

[3] = target: Calcium/calmodulin-dependent protein kinase type 1 (Homo sapiens) (UniProt Q14012); assay: Binding affinity to wild-type human full length CAMK1 (M1 to L370 residues) expressed in bacterial expression system assessed as remaining unbound target protein level at 1000 nM by Kinomescan method relative to control
Chain of Calcium/calmodulin-dependent protein kinase type 1 (Homo sapiens) (Q14012 whole entry, looked up, the tested form may be a part): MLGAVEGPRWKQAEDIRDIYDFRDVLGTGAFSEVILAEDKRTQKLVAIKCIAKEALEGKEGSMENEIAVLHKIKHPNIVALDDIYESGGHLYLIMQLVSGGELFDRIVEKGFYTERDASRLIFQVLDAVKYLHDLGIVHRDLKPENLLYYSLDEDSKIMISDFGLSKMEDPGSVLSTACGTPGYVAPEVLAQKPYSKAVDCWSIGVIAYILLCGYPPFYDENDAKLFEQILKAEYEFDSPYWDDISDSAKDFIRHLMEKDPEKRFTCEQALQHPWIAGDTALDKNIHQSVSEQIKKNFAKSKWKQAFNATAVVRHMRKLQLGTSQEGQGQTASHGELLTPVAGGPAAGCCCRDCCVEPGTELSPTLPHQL
Method in brief: (§2)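 Single-point competition binding screen across a panel of 468 kinases and mutants, with the inhibitor at 1 μM. Binding is read out as percent of a DMSO control, and targets below 1 percent control were classed as strong binders.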

[4] = target: Calcium/calmodulin-dependent protein kinase type II subunit delta (Homo sapiens) (UniProt Q13557); assay: Binding affinity to wild-type human partial length CAMK2D (M1 to E329 residues) expressed in bacterial expression system assessed as remaining unbound target protein level at 1000 nM by Kinomescan method relative to control; method in brief: as §1
[5] = target: Calcium/calmodulin-dependent protein kinase kinase 2 (Homo sapiens) (UniProt Q96RR4); assay: Binding affinity to wild-type human partial length CAMKK2 (D65 to V471 residues) expressed in bacterial expression system assessed as remaining unbound target protein level at 1000 nM by Kinomescan method relative to control; method in brief: as §1
Chain of Calcium/calmodulin-dependent protein kinase kinase 2 (Homo sapiens) (Q96RR4 2-588 limits assumed): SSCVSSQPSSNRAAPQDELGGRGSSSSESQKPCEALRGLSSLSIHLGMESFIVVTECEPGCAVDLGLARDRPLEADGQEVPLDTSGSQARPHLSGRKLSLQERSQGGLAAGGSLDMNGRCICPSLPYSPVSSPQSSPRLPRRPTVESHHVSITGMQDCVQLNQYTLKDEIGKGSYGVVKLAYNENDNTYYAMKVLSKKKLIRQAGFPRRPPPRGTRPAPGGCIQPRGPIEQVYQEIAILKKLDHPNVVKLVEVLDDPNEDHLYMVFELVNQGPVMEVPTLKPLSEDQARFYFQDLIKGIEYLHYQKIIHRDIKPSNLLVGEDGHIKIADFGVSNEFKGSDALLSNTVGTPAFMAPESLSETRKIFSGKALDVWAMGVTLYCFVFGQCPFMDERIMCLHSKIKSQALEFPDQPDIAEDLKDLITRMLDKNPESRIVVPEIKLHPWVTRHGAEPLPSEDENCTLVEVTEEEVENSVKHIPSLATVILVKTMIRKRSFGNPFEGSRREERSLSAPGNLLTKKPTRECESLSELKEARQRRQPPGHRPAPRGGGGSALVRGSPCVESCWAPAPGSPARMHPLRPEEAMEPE

[6] = target: Fibroblast growth factor receptor 1 (Homo sapiens) (UniProt P11362); assay: Binding affinity to wild-type human partial length FGFR1 (P357 to V669 residues) expressed in bacterial expression system assessed as remaining unbound target protein level at 1000 nM by Kinomescan method relative to control
Method in brief: (§3)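 KINOMEscan binding panel of 468 kinases/mutants. Inhibitor was tested at a single concentration of 1 μM. Binding is reported as percent of control, defined relative to a DMSO control.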

[7] = tested on: Receptor-type tyrosine-protein kinase FLT3 (Homo sapiens), P36888 [D835V]; assay: Binding affinity to human partial length FLT3 D835V mutant (V592 to Y969 residues) expressed in bacterial expression system assessed as remaining unbound target protein level at 1000 nM by Kinomescan method relative to control
Method in brief: (§4)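 KINOMEscan competition-binding profiling across the panel of 468 kinases and mutants, with inhibitor tested at 1 μM. Binding is expressed as percent of control, with DMSO as the reference control.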

[8] = tested on: Receptor-type tyrosine-protein kinase FLT3 (Homo sapiens), P36888 [N841I]; assay: Binding affinity to human partial length FLT3 N841I mutant (V592 to Y969 residues) expressed in bacterial expression system assessed as remaining unbound target protein level at 1000 nM by Kinomescan method relative to control; method in brief: as §4
[9] = target: Serine/threonine-protein kinase LATS1 (Homo sapiens) (UniProt O95835); assay: Binding affinity to wild-type human partial length LATS1 (Q678 to V1130 residues) expressed in bacterial expression system assessed as remaining unbound target protein level at 1000 nM by Kinomescan method relative to control
[10] = target: Mitogen-activated protein kinase kinase kinase kinase 2 (Homo sapiens) (UniProt Q12851); assay: Binding affinity to wild-type human partial length MAP4K2 (M1 to G318 residues) expressed in mammalian expression system assessed as remaining unbound target protein level at 1000 nM by Kinomescan method relative to control; method in brief: as §3
Chain of Mitogen-activated protein kinase kinase kinase kinase 2 (Homo sapiens) (Q12851 whole entry, the tested form may be a part): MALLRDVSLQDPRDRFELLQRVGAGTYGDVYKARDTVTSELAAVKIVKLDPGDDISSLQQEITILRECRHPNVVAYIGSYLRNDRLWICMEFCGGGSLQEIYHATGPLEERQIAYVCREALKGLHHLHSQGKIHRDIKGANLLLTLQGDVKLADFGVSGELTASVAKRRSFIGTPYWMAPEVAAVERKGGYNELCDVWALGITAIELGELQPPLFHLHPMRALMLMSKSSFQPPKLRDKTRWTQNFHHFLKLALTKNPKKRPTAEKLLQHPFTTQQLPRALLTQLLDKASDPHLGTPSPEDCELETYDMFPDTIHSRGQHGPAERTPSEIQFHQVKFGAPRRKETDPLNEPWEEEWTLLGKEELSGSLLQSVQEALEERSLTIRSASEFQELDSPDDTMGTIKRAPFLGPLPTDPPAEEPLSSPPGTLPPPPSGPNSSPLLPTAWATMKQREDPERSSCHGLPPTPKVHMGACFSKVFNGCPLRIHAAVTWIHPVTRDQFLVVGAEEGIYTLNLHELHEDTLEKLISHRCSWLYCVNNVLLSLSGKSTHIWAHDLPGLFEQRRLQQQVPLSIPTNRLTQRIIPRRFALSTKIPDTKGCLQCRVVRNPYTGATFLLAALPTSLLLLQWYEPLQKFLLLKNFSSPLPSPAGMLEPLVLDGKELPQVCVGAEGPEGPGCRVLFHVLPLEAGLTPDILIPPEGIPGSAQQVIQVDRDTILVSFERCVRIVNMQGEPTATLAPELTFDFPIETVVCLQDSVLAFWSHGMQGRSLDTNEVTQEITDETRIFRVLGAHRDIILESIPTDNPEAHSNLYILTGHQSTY

[11] = target: Serine/threonine-protein kinase Nek7 (Homo sapiens) (UniProt Q8TDX7); assay: Binding affinity to wild-type human full length NEK7 (M1 to S302 residues) expressed in bacterial expression system assessed as remaining unbound target protein level at 1000 nM by Kinomescan method relative to control; method in brief: as §2
Chain of Serine/threonine-protein kinase Nek7 (Homo sapiens) (Q8TDX7 whole entry, looked up, the tested form may be a part): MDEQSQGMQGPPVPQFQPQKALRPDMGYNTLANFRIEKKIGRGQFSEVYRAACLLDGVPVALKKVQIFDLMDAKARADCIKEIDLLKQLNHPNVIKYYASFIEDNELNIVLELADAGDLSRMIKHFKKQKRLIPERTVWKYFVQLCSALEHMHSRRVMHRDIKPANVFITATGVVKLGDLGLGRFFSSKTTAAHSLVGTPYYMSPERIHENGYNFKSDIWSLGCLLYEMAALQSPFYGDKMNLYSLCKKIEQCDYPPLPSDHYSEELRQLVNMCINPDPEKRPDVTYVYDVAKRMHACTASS

[12] = target: Phosphatidylinositol 4-phosphate 5-kinase type-1 gamma (Homo sapiens) (UniProt O60331); assay: Binding affinity to wild-type human partial length PIP5K1C (M1 to T668 residues) expressed in mammalian expression system assessed as remaining unbound target protein level at 1000 nM by Kinomescan method relative to control
Chain of Phosphatidylinositol 4-phosphate 5-kinase type-1 gamma (Homo sapiens) (O60331 whole entry, the tested form may be a part): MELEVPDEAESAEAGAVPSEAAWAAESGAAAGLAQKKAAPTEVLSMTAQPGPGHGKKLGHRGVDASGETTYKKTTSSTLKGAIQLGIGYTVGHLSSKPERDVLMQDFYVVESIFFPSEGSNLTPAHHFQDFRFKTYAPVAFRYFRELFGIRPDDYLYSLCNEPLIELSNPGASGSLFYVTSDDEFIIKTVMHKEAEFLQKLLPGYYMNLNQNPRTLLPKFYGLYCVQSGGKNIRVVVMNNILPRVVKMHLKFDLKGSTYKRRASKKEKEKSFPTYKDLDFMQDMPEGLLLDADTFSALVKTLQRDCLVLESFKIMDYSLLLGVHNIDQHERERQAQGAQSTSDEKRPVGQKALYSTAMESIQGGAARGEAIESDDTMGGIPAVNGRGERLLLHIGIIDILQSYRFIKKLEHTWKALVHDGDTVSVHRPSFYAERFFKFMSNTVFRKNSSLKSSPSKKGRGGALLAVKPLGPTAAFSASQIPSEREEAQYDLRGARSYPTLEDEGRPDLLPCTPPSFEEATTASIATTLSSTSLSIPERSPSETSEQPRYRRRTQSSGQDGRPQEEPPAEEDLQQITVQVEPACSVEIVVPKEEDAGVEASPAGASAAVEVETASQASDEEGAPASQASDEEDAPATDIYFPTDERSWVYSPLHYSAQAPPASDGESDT

[13] = target: Proto-oncogene tyrosine-protein kinase receptor Ret (Homo sapiens) (UniProt P07949); assay: Binding affinity to wild-type human partial length RET (E713 to D1014 residues) expressed in bacterial expression system assessed as remaining unbound target protein level at 1000 nM by Kinomescan method relative to control
[14] = target: Ribosomal protein S6 kinase alpha-4 (Homo sapiens) (UniProt O75676); assay: Binding affinity to wild-type human partial length C-terminal RPS6KA4 kinase domain 2 (M375 to T705 residues) expressed in mammalian expression system assessed as remaining unbound target protein level at 1000 nM by Kinomescan method relative to control; method in brief: as §1
[15] = target: SNF-related serine/threonine-protein kinase (Homo sapiens) (UniProt Q9NRH2); assay: Binding affinity to wild-type human partial length SNRK (M1 to E339 residues) expressed in mammalian expression system assessed as remaining unbound target protein level at 1000 nM by Kinomescan method relative to control
Chain of SNF-related serine/threonine-protein kinase (Homo sapiens) (Q9NRH2 whole entry, the tested form may be a part): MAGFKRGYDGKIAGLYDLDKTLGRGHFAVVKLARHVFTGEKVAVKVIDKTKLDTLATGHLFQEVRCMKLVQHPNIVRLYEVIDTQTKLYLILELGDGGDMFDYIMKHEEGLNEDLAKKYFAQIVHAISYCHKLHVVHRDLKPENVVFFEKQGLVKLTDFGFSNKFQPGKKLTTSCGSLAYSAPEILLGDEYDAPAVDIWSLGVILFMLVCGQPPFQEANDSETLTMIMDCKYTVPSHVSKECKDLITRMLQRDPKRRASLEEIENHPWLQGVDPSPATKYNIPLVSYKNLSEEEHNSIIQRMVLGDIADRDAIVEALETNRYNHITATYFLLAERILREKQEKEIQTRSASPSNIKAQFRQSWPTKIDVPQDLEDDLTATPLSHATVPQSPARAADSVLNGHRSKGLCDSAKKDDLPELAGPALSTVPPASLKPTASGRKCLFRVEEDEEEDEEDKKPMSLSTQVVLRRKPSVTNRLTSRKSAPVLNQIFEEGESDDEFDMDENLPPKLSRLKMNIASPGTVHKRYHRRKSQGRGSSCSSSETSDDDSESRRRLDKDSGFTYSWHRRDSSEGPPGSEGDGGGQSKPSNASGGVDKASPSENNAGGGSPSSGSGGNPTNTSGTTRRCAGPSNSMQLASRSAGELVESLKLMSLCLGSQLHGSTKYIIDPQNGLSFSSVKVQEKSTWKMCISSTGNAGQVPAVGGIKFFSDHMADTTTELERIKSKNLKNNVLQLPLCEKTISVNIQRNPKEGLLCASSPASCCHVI

[16] = target: Serine/threonine-protein kinase 33 (Homo sapiens) (UniProt Q9BYT3); assay: Binding affinity to wild-type human full length STK33 (M1 to L514 residues) expressed in bacterial expression system assessed as remaining unbound target protein level at 1000 nM by Kinomescan method relative to control; method in brief: as §1
Chain of Serine/threonine-protein kinase 33 (Homo sapiens) (Q9BYT3 whole entry, looked up, the tested form may be a part): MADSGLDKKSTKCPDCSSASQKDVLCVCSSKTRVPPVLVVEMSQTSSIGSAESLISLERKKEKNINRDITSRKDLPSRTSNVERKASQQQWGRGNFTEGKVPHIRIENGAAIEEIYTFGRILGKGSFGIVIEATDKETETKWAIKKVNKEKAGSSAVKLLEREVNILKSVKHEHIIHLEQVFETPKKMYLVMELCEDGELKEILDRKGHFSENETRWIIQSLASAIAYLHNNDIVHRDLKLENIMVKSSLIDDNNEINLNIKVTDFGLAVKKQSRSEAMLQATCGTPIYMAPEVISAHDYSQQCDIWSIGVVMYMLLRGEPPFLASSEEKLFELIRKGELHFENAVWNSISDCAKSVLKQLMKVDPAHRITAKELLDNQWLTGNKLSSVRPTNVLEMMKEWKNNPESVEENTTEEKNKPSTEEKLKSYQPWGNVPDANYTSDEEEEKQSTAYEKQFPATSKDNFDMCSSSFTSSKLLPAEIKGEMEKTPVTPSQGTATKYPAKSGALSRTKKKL

[17] = target: TGF-beta receptor type-1 (Homo sapiens) (UniProt P36897); assay: Binding affinity to wild-type human partial length TGFBR1 (D179 to M503 residues) expressed in bacterial expression system assessed as remaining unbound target protein level at 1000 nM by Kinomescan method relative to control
Homo sapiens = organism: Homo sapiens; assay: Selectivity ratio of IC50 for recombinant full length His-tagged human CDK8/CyclinC to IC50 for recombinant full length His-tagged human CDK9/CyclinT1

Structure (SMILES): COCCN[C@H]1CC[C@H](Nc2cc(-c3csc(NCC4(C#N)CCOCC4)n3)c(Cl)cn2)CC1
- GI50 (SKM-1): 12 nM
- half-life [1]: 20.4 h
- AUC (Canis familiaris): 3121.69 ng·h/mL
- Activity [2]: 85%
- Activity [3]: 89%
- Activity [4]: 83%
- Activity [5]: 100%
- Activity [6]: 95%
- Activity [7]: 88%
- Activity [8]: 83%
- Activity [9]: 96%
- Activity [10]: 56%
- Activity [11]: 83%
- Activity [12]: 100%
- Activity [13]: 100%
- Activity [14]: 65%
- Activity [15]: 100%
- Activity [16]: 78%
- Activity [17]: 98%
- Ratio IC50 (Homo sapiens): > 1000
